Assay results from ChEMBL document CHEMBL1765045, “Fine-tuning the selectivity of aldosterone synthase inhibitors: structure-activity and structure-selectivity insights from studies of heteroaryl substituted 1,2,5,6-tetrahydropyrrolo[3,2,1-ij]quinolin-4-one derivatives” (J Med Chem, 2011).

Tests used:
[1] = target: T1, Cytochrome P450 11B2, mitochondrial (Homo sapiens, UniProt P19099); test: Inhibition of human CYP11B2 expressed in hamster V79 MZh cells assessed as conversion of [4-14C]-11-deoxycorticosterone substrate by HPTLC assay; format: cell-based
T1 sequence (P19099 whole entry): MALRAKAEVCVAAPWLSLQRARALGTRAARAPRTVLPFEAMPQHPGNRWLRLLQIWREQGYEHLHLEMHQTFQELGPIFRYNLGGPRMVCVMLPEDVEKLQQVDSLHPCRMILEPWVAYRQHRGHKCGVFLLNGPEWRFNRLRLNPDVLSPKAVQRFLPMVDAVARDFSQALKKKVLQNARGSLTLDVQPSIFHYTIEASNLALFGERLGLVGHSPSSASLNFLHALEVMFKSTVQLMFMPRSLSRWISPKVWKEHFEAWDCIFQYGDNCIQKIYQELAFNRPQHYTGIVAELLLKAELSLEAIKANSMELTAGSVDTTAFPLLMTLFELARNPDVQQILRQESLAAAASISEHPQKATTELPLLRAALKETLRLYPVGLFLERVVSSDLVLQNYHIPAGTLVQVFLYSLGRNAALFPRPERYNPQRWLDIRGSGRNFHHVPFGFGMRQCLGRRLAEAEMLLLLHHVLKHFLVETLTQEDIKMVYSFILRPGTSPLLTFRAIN
Outline: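 Hamster V79 MZh fibroblasts expressing human CYP11B2 incubated with [4-14C]-11-deoxycorticosterone (100 nM) and inhibitor at ≥3 concentrations; reaction stopped with ethyl acetate, steroids extracted after shaking and centrifugation (10000g, 2 min). Substrate conversion read by HPTLC with phosphoimaging.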

[2] = target: T2, Cytochrome P450 11B1, mitochondrial (Homo sapiens, UniProt P15538); test: Inhibition of human CYP11B1 expressed in hamster V79 MZh cells assessed as conversion of [4-14C]-11-deoxycorticosterone substrate by HPTLC assay; format: cell-based
T2 sequence (P15538 whole entry): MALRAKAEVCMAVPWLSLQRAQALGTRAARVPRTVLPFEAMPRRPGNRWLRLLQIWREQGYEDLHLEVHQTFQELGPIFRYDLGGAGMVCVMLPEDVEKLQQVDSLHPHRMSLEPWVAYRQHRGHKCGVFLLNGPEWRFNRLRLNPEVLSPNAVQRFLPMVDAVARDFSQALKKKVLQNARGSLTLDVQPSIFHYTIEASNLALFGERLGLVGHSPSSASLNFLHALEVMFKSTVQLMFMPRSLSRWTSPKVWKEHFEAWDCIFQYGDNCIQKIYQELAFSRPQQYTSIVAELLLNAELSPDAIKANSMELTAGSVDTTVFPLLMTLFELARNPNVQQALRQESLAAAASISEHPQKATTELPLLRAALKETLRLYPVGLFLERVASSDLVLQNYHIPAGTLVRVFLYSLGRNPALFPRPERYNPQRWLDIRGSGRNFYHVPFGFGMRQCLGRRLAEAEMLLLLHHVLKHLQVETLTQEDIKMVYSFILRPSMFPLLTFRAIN
Outline: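 V79 MZh hamster fibroblasts stably expressing human CYP11B1 or CYP11B2 incubated with [4-14C]-11-deoxycorticosterone, 100 nM, plus inhibitor at ≥3 concentrations. Reaction stopped with ethyl acetate, steroids extracted into the organic phase, and substrate conversion quantified by HPTLC with phosphoimaging. IC50 is the mean of at least three experiments.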

[3] = target: T1, Cytochrome P450 11B2, mitochondrial; test: Inhibition of human CYP11B2 expressed in hamster V79 MZh cells assessed as conversion of [4-14C]-11-deoxycorticosterone substrate at 500 nM by HPTLC assay; format: cell-based; conditions: V79MZh
Outline: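 V79 MZh cells expressing human CYP11B2 given [4-14C]-11-deoxycorticosterone, 100 nM, with inhibitor at a single 500 nM concentration. Ethyl acetate extraction, then HPTLC/phosphoimager readout of conversion. Percent inhibition is the mean of at least three experiments.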

[4] = target: T3, CYP17 (Homo sapiens, UniProt P05093); test: Inhibition of human CYP17 expressed in Escherichia coli using progesterone substrate at 2 uM; conditions: recombinant human CYP17 expressed in Escherichia coli, probe progesterone
T3 sequence (P05093 whole entry): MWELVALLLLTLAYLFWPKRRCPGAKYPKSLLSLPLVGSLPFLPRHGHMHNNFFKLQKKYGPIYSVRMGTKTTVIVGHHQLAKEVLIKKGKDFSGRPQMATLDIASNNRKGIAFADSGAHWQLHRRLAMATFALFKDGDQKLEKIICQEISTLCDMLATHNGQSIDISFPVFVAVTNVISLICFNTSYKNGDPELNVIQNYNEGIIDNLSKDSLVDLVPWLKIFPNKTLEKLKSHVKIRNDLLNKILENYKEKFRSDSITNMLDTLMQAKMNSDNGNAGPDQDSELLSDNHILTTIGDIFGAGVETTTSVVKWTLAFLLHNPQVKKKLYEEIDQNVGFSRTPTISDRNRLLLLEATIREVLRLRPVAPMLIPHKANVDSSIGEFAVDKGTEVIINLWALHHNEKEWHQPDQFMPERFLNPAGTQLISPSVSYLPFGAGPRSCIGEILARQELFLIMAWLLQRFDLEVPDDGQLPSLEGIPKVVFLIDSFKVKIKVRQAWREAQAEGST
Outline: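 50000g sediment of E. coli homogenate recombinantly expressing human CYP17. Progesterone substrate at 25 μM, inhibitor tested at 2 μM.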

[5] = target: T4, CYP2C9 (Homo sapiens, UniProt P11712); test: Inhibition of human CYP2C9 expressed in baculovirus-infected insect microsomes at 1 uM; format: ADME, Microsome
Outline: (§1)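 Recombinant human CYP1A2, 2B6, 2C9, 2C19, 2D6 or 3A4 in baculovirus-infected insect microsomes (Supersomes), run per manufacturer's protocol. Inhibitor at 1 and 10 μM; percent inhibition is the mean of two experiments.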

[6] = target: T5, CYP1A2 (Homo sapiens, UniProt P05177); test: Inhibition of human CYP1A2 expressed in baculovirus-infected insect microsomes at 1 uM; format: ADME, Microsome; outline: as §1
T5 sequence (P05177 whole entry): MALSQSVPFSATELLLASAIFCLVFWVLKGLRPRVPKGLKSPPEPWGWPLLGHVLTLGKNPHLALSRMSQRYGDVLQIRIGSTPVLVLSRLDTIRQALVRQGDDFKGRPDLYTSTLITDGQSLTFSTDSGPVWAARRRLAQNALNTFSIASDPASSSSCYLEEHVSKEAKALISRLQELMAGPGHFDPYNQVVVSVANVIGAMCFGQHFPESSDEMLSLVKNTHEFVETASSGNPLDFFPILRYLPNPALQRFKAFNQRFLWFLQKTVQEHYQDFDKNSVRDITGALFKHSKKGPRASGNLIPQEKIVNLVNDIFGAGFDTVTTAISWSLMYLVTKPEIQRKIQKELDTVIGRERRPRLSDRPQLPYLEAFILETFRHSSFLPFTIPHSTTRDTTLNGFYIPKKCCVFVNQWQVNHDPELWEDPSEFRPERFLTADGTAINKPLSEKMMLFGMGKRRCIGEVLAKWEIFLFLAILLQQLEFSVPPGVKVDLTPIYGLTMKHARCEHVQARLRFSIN

[7] = target: T6, CYP3A4 (Homo sapiens, UniProt P08684); test: Inhibition of human CYP3A4 expressed in baculovirus-infected insect microsomes at 1 uM; format: ADME, Microsome; outline: as §1
[8] = target: T5, CYP1A2; test: Inhibition of human CYP1A2 expressed in baculovirus-infected insect microsomes at 10 uM; format: ADME, Microsome; outline: as §1
[9] = organism: Homo sapiens; test: Selectivity ratio of IC50 for human CYP11B1 to IC50 for human CYP11B2
Outline: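 Ratio of IC50 values from V79 MZh cell assays for human CYP11B1 and CYP11B2, IC50 CYP11B1/IC50 CYP11B2. Both assays used [4-14C]-11-deoxycorticosterone, 100 nM, inhibitor at ≥3 concentrations and HPTLC/phosphoimager readout of conversion.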

[10] = target: T7, CYP2C19 (Homo sapiens, UniProt P33261); test: Inhibition of human CYP2C19 expressed in baculovirus-infected insect microsomes at 10 uM; format: ADME, Microsome; outline: as §1
[11] = target: T6, CYP3A4; test: Inhibition of human CYP3A4 expressed in baculovirus-infected insect microsomes at 10 uM; format: ADME, Microsome; outline: as §1
[12] = target: T4, CYP2C9; test: Inhibition of human CYP2C9 expressed in baculovirus-infected insect microsomes at 10 uM; format: ADME, Microsome; outline: as §1
[13] = target: T7, CYP2C19; test: Inhibition of human CYP2C19 expressed in baculovirus-infected insect microsomes at 1 uM; format: ADME, Microsome; outline: as §1

T4 sequence (P11712 whole entry): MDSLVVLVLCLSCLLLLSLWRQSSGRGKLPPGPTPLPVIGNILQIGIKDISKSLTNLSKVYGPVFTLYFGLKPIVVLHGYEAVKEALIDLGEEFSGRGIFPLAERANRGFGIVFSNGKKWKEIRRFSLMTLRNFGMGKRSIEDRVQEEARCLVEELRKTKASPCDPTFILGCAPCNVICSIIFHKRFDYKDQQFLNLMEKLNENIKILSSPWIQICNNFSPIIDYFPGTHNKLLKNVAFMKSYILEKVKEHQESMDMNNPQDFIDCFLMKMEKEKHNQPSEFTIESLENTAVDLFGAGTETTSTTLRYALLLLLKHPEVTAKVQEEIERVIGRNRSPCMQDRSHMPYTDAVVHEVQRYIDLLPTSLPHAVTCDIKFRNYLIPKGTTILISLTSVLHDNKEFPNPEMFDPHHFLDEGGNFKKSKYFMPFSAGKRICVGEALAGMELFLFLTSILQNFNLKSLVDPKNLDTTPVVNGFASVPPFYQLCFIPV
T6 sequence (P08684 whole entry): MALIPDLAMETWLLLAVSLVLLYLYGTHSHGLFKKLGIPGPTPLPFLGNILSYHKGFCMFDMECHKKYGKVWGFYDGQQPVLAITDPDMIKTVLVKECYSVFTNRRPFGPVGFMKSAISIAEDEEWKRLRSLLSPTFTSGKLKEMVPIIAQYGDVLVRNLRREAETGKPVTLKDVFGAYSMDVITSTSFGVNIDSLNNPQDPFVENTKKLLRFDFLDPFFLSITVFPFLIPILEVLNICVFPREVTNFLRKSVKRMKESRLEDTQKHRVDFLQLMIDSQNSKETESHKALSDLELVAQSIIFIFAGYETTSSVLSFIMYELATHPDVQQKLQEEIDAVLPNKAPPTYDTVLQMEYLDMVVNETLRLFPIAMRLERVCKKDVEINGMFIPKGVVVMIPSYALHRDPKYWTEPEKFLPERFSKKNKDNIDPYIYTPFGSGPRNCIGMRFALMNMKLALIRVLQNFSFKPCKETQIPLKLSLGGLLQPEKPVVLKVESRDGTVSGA
T7 sequence (P33261 whole entry): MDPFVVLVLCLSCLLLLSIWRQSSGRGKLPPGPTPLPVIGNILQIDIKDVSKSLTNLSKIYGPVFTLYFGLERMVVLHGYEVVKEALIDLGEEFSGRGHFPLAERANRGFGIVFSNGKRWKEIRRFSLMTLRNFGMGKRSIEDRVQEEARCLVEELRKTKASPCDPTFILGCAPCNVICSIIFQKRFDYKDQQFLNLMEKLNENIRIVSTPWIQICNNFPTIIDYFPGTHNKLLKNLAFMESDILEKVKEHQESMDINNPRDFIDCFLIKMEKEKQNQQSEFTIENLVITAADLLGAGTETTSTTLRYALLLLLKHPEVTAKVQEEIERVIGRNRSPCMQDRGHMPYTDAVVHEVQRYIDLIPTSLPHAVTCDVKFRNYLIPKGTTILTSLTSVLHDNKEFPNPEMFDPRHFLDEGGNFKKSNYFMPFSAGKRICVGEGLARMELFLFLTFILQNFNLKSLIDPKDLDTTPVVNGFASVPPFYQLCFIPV

Compound | IC50 [1] | IC50 [2] | inhibition at 0.5 µM [3] | inhibition at 2 µM [4] | other results
CC1(C)CC(=O)N2CCc3cc(-c4cccnc4)cc1c32 |  |  | 48% |  | 
O=C1CCc2cc(-c3cncnc3)cc3c2N1CC3 | 56 nM | 28500 nM | 81% | 5% | 
O=C1CCc2cc(-c3cncc(C(F)(F)F)c3)cc3c2N1CC3 | 5.9 nM | 141 nM | 96% |  | 
O=C1CCc2cc(-c3cncc4ccccc34)cc3c2N1CCC3 | 0.2 nM | 34 nM | 95% | 5% | inhibition at 1 µM [5]: 73%; inhibition at 1 µM [6]: 24%; inhibition at 1 µM [7]: < 5%; inhibition at 10 µM [8]: 63%; Ratio IC50 [9]: 170; inhibition at 10 µM [10]: 96%; inhibition at 10 µM [11]: < 5%; inhibition at 10 µM [12]: 97%; inhibition at 1 µM [13]: 67%
CC(C)Oc1cncc(-c2cc3c4c(c2)CCN4C(=O)CC3)c1 | 2.2 nM | 103 nM | 96% |  | 
CCOc1cncc(-c2cc3c4c(c2)CCN4C(=O)CC3)c1 | 1 nM | 158 nM | 92% |  | Ratio IC50 [9]: 158
O=C1CCc2cc(-n3ccnc3)cc3c2N1CC3 | 89 nM | 2080 nM | 87% |  | 
O=C1CCc2cc(-c3cncc(O)c3)cc3c2N1CC3 | 4.3 nM | 2040 nM | 94% |  | 
O=C1CCc2cc(-c3cncc4ccccc34)cc3c2N1CC3 | 0.2 nM | 13 nM | 98% | 6% | 
O=C1CCc2cc(-c3cncc(F)c3)cc3c2N1CC3 | 4.4 nM | 1290 nM | 97% | < 5% | 
O=C1CCc2cc(-c3ccncc3)cc3c2N1CC3 |  |  | 7% |  | 
S=C1CCc2cc(-c3cccnc3)cc3c2N1CC3 | 1.2 nM | 333 nM | 96% | 11% | 

Continued, in another order:

IC50 [1] | IC50 [2] | inhibition at 0.5 µM [3] | inhibition at 2 µM [4] | Compound | other results
33 nM | 4650 nM | 80% |  | O=C1CCc2cc(-c3cncc(-c4cccc(C(F)(F)F)c4)c3)cc3c2N1CC3 | 
18 nM | 1750 nM | 81% |  | O=C1CCc2cc(-c3cncc(-c4cc(F)cc(F)c4)c3)cc3c2N1CC3 | 
3.6 nM | 183 nM | 80% |  | O=C1CCc2cc(-c3cncc(-c4cc(F)ccc4F)c3)cc3c2N1CC3 | 
0.9 nM | 40 nM | 96% |  | O=C1CCc2cc(-c3cncc(-c4ccc(F)cc4)c3)cc3c2N1CC3 | 
2.4 nM | 128 nM | 86% |  | COc1ccccc1-c1cncc(-c2cc3c4c(c2)CCN4C(=O)CC3)c1 | 
1.4 nM | 21 nM | 95% |  | COc1ccc(-c2cncc(-c3cc4c5c(c3)CCN5C(=O)CC4)c2)cc1 | 
16 nM | 2060 nM | 92% |  | O=C1CCc2cc(-c3cncc(-c4cccc(OC(F)(F)F)c4)c3)cc3c2N1CC3 | 
1.3 nM | 58 nM | 97% |  | O=C1CCc2cc(-c3cncc(-c4ccccc4)c3)cc3c2N1CC3 | Ratio IC50 [9]: 45
1.2 nM | 44 nM | 92% |  | O=C1CCc2cc(-c3cncc(-c4cccc(O)c4)c3)cc3c2N1CC3 | 
4.6 nM | 1370 nM | 86% | < 5% | COc1cccc(-c2cncc(-c3cc4c5c(c3)CCN5C(=O)CC4)c2)c1 | Ratio IC50 [9]: 299
2.3 nM | 496 nM | 89% | < 5% | O=C1CCc2cc(-c3cncc(-c4ccc(F)c(F)c4)c3)cc3c2N1CC3 | 
0.7 nM | 43 nM | 92% |  | O=C1CCc2cc(-c3cncc(-c4ccccc4F)c3)cc3c2N1CC3 | Ratio IC50 [9]: 61
0.9 nM | 545 nM | 95% | < 5% | COc1cncc(-c2cc3c4c(c2)CCC(=O)N4CCC3)c1 | inhibition at 1 µM [5]: 34%; inhibition at 1 µM [6]: 47%; inhibition at 1 µM [7]: 12%; inhibition at 10 µM [8]: 87%; inhibition at 10 µM [10]: 61%; inhibition at 10 µM [11]: 24%; inhibition at 10 µM [12]: 63%; inhibition at 1 µM [13]: 11%
